Legend:
Melanocortin receptor 4 [1] = molecular target: T1, Melanocortin receptor 4 (Homo sapiens, UniProt P32245); assay: Inhibition of [125I]NDP-MSH (radioligand) binding to the hMC4R stably expressed in HEK293 cells; assay type: cell-based
Procedure, shortened: (§1)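 Competition binding was run on HEK293 cells stably transfected with human MC1R, MC3R, MC4R or MC5R, each receptor in its own line. The radioligand was [125I]-NDP-MSH. For the MC4R values, data are the average of two to three independent measurements.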

Melanocortin receptor 4 [2] = molecular target: T1, Melanocortin receptor 4; assay: Stimulation of cAMP levels in the HEK293 cell line at 10 uM; assay type: functional, cell-based
Procedure, shortened: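 Agonism was measured as cAMP levels in HEK293 cells stably expressing human MC4R. The test ligand was applied at 10 μM, and the response was expressed relative to the response to α-MSH.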

[3] = molecular target: Melanocyte-stimulating hormone receptor (Homo sapiens, UniProt Q01726); assay: Inhibition of [125I]NDP-MSH (radioligand) binding to human MC1R at 10 um concentration stably expressed in HEK293 cells; assay type: cell-based; settings: for Inhibition: hek293
Melanocyte-stimulating hormone receptor, sequence (Q01726 whole entry): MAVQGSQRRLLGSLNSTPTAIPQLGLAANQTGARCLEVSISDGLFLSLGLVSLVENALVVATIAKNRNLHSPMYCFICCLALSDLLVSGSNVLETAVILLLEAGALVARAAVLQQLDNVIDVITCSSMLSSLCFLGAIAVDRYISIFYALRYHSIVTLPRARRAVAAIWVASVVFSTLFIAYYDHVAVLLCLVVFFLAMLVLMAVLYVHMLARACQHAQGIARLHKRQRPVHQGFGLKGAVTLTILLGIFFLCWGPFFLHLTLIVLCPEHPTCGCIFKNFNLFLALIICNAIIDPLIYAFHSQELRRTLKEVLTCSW
Procedure, shortened: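 Competition binding was run on HEK293 cells stably expressing human MC1R, with [125I]-NDP-MSH as the radioligand. The value is percent inhibition of binding with the test ligand at 10 µM.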

Melanocortin receptor 3 [4] = molecular target: T2, Melanocortin receptor 3 (Homo sapiens, UniProt P41968); assay: Inhibition of [125I]-NDP-MSH (radioligand) binding to the human MC3R stably expressed in HEK293 cells; assay type: cell-based; procedure, shortened: as §1
T2 sequence (P41968 whole entry): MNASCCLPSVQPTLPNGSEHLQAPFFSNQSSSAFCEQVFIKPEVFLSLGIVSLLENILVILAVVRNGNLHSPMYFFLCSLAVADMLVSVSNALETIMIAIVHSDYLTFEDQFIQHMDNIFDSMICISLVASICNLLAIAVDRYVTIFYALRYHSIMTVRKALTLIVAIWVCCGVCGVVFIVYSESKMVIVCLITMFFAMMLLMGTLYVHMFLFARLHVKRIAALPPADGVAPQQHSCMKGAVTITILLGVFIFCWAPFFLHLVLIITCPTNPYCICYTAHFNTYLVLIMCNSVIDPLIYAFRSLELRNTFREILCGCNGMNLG

Melanocortin receptor 5 = Melanocortin receptor 5 (Homo sapiens, UniProt P33032); assay: Inhibition of [125I]NDP-MSH (radioligand) binding to the human MC5R stably expressed in HEK293 cells; assay type: cell-based; procedure, shortened: as §1
Melanocortin receptor 5, sequence (P33032 whole entry): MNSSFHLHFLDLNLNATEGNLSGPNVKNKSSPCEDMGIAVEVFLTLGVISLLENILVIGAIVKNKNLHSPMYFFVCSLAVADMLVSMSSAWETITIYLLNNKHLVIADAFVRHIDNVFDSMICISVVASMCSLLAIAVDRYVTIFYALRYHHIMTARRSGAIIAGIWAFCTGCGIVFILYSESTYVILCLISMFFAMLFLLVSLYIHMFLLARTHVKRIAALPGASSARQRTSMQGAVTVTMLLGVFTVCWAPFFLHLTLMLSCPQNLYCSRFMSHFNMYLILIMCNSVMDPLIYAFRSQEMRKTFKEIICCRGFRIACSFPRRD

HEK293 [5] = assay: (§2) Dose-dependent inhibition of cAMP production stimulated by 10 nM a-MSH in HEK293 cells; assay type: functional, cell-based; settings: Homo sapiens
Procedure, shortened: (§3)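 Functional antagonism was measured as inhibition of cAMP production in HEK293 cells stably expressing human MC4R. Cells were stimulated with 10 nM α-MSH, and the test ligand was applied over a range of concentrations.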

Melanocortin receptor 3 [6] = molecular target: T2, Melanocortin receptor 3; assay: Inhibition of [125I]NDP-MSH (radioligand) binding to the human MC3R stably expressed in HEK293 cells; assay type: cell-based; procedure, shortened: as §1
Melanocortin receptor 4 [7] = molecular target: T1, Melanocortin receptor 4; assay: Inhibition of [125I]-AgRP(83132) (radioligand) binding to the hMC4R stably expressed in HEK293 cells; assay type: cell-based
Procedure, shortened: (§4)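 Competition binding was run on HEK293 cells stably transfected with human MC4R. The radioligand was [125I]-AgRP(83–132).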

HEK293 [8] = assay: as §2; assay type: functional, cell-based, Homo sapiens; procedure, shortened: as §3
HEK293 [9] = assay: Dose-dependent inhibition of cAMP production stimulated by 10 nM a-MSH in HEK293 cells;; assay type: functional, cell-based, Homo sapiens; procedure, shortened: as §3
Melanocortin receptor 4 [10] = molecular target: T1, Melanocortin receptor 4; assay: Inhibition of [125I]-AgRP(83132) (radioligand) binding to the hMC4R stably expressed in HEK293 cells;; assay type: cell-based; procedure, shortened: as §4

T1 sequence (P32245 whole entry): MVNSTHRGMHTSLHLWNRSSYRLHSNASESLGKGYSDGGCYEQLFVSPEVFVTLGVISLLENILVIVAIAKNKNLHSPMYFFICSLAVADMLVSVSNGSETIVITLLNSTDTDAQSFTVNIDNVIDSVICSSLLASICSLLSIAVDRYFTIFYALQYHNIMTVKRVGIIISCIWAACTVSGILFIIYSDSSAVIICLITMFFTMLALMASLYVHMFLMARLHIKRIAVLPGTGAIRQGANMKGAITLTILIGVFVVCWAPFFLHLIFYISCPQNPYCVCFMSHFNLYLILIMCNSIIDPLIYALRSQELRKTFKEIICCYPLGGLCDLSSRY

Ki (Melanocortin receptor 4 [1]) | Stimulation (Melanocortin receptor 4 [2]) | Compound | also measured
420 nM | 5.9% | NCCC(=O)N[C@H](Cc1ccc(Cl)cc1Cl)C(=O)N1CCN(C2(CNC(=O)Nc3ccc(Cl)cc3)CCCCC2)CC1 | 
350 nM | 6.5% | COc1ccccc1C(=O)NCC1(N2CCN(C(=O)[C@@H](Cc3ccc(Cl)cc3Cl)NC(=O)CCN)CC2)CCCCC1 | 
11 nM | 0.4% | NCCC(=O)N[C@H](Cc1ccc(Cl)cc1Cl)C(=O)N1CCN(C2(CNCCc3ccccc3)CCCCC2)CC1 | Inhibition [3]: 44%; Ki (Melanocortin receptor 3 [4]): 3200 nM; Ki (Melanocortin receptor 5): 1200 nM; IC50 (HEK293 [5]): 430 nM
230 nM | 5.1% | NCCC(=O)N[C@H](Cc1ccc(Cl)cc1Cl)C(=O)N1CCN(C2(CNC(=O)c3cccs3)CCCCC2)CC1 | 
92 nM | 5% | N#Cc1ccc(CNCC2(N3CCN(C(=O)[C@@H](Cc4ccc(Cl)cc4Cl)NC(=O)CCN)CC3)CCCCC2)cc1 | 
22 nM | 2.4% | NCCC(=O)N[C@H](Cc1ccc(Cl)cc1Cl)C(=O)N1CCN(C2(CNCc3ccc(OC(F)(F)F)cc3)CCCCC2)CC1 | 
250 nM | 7.7% | COc1ccc(C(=O)NCC2(N3CCN(C(=O)[C@@H](Cc4ccc(Cl)cc4Cl)NC(=O)CCN)CC3)CCCCC2)cc1 | 
7.6 nM | 1.8% | COc1cccc(CC(=O)NCC2(N3CCN(C(=O)[C@@H](Cc4ccc(Cl)cc4Cl)NC(=O)CCN)CC3)CCCCC2)c1 | Ki [3]: 2800 nM; Ki (Melanocortin receptor 3 [4]): 650 nM; Ki (Melanocortin receptor 5): 470 nM
12 nM | 8.1% | NCCC(=O)N[C@H](Cc1ccc(Cl)cc1Cl)C(=O)N1CCN(C2(CNCc3cccs3)CCCCC2)CC1 | Ki (Melanocortin receptor 5): 1900 nM; Ki (Melanocortin receptor 3 [6]): 2400 nM
540 nM | 11% | NCCC(=O)N[C@H](Cc1ccc(Cl)cc1Cl)C(=O)N1CCN(C2(CNC(=O)Nc3ccc([N+](=O)[O-])cc3)CCCCC2)CC1 | 
49 nM | 4.9% | NCCC(=O)N[C@H](Cc1ccc(Cl)cc1Cl)C(=O)N1CCN(C2(CNCc3nccs3)CCCCC2)CC1 | 
270 nM | 7.8% | Cc1ccc(C(=O)NCC2(N3CCN(C(=O)[C@@H](Cc4ccc(Cl)cc4Cl)NC(=O)CCN)CC3)CCCCC2)cc1 | 
220 nM | 5.1% | NCCC(=O)N[C@H](Cc1ccc(Cl)cc1Cl)C(=O)N1CCN(C2(CNCC3CCCCC3)CCCCC2)CC1 | 
490 nM | 0.9% | NCCC(=O)N[C@H](Cc1ccc(Cl)cc1Cl)C(=O)N1CCN(C2(CNC(=O)C(F)(F)F)CCCCC2)CC1 | 
18 nM | 5.1% | NCCC(=O)N[C@H](Cc1ccc(Cl)cc1Cl)C(=O)N1CCN(C2(CNCc3ccccc3)CCCCC2)CC1 | 
210 nM | 10% | NCCC(=O)N[C@H](Cc1ccc(Cl)cc1Cl)C(=O)N1CCN(C2(CNC(=O)c3ccc(Cl)cc3)CCCCC2)CC1 | 
12 nM | 4.7% | NCCC(=O)N[C@H](Cc1ccc(Cl)cc1Cl)C(=O)N1CCN(C2(CNCc3ccccc3F)CCCCC2)CC1 | Inhibition [3]: 45%; Ki (Melanocortin receptor 3 [4]): 2300 nM; Ki (Melanocortin receptor 5): 1400 nM; Ki (Melanocortin receptor 4 [7]): 13 nM; IC50 (HEK293 [8]): 760 nM
18 nM | 2.7% | COc1ccc(CC(=O)NCC2(N3CCN(C(=O)[C@@H](Cc4ccc(Cl)cc4Cl)NC(=O)CCN)CC3)CCCCC2)cc1OC | 
210 nM | 5.5% | NCCC(=O)N[C@H](Cc1ccc(Cl)cc1Cl)C(=O)N1CCN(C2(CNC(=O)Nc3ccc(F)cc3)CCCCC2)CC1 | 
220 nM | 4.3% | NCCC(=O)N[C@H](Cc1ccc(Cl)cc1Cl)C(=O)N1CCN(C2(CNC(=O)c3cccnc3)CCCCC2)CC1 | 
36 nM | 1% | COc1ccc(NC(=O)NCC2(N3CCN(C(=O)[C@@H](Cc4ccc(Cl)cc4Cl)NC(=O)CCN)CC3)CCCCC2)cc1 | 
340 nM | 8.7% | NCCC(=O)N[C@H](Cc1ccc(Cl)cc1Cl)C(=O)N1CCN(C2(CNC(=O)c3ccc(C(F)(F)F)cc3)CCCCC2)CC1 | 
220 nM | 5.1% | NCCC(=O)N[C@H](Cc1ccc(Cl)cc1Cl)C(=O)N1CCN(C2(CNC(=O)c3ccccc3)CCCCC2)CC1 | 

Ki (Melanocortin receptor 4 [1]) | Stimulation (Melanocortin receptor 4 [2]) | Compound | also measured
150 nM | 4.4% | NCCC(=O)N[C@H](Cc1ccc(Cl)cc1Cl)C(=O)N1CCN(C2(CNC(=O)c3ccncc3)CCCCC2)CC1 | 
340 nM | 3.6% | CC(C)(C)CCNCC1(N2CCN(C(=O)[C@@H](Cc3ccc(Cl)cc3Cl)NC(=O)CCN)CC2)CCCCC1 | 
180 nM | 0.7% | CC(C)CNCC1(N2CCN(C(=O)[C@@H](Cc3ccc(Cl)cc3Cl)NC(=O)CCN)CC2)CCCCC1 | 
110 nM | 4.2% | CN(C)c1ccc(CNCC2(N3CCN(C(=O)[C@@H](Cc4ccc(Cl)cc4Cl)NC(=O)CCN)CC3)CCCCC2)cc1 | 
260 nM | 4.5% | NCCC(=O)N[C@H](Cc1ccc(Cl)cc1Cl)C(=O)N1CCN(C2(CNC(=O)c3ccco3)CCCCC2)CC1 | 
400 nM | 8.9% | NCCC(=O)N[C@H](Cc1ccc(Cl)cc1Cl)C(=O)N1CCN(C2(CNC(=O)c3ccc(OC(F)(F)F)cc3)CCCCC2)CC1 | 
60 nM | 2.8% | NCCC(=O)N[C@H](Cc1ccc(Cl)cc1Cl)C(=O)N1CCN(C2(CNCCCc3ccccc3)CCCCC2)CC1 | 
260 nM | 12% | COC(=O)c1ccc(NC(=O)NCC2(N3CCN(C(=O)[C@@H](Cc4ccc(Cl)cc4Cl)NC(=O)CCN)CC3)CCCCC2)cc1 | 
36 nM | 3% | NCCC(=O)N[C@H](Cc1ccc(Cl)cc1Cl)C(=O)N1CCN(C2(CNCc3ccccn3)CCCCC2)CC1 | 
4.2 nM | 0.6% | COc1ccc(CC(=O)NCC2(N3CCN(C(=O)[C@@H](Cc4ccc(Cl)cc4Cl)NC(=O)CCN)CC3)CCCCC2)cc1 | Ki [3]: 5700 nM; Ki (Melanocortin receptor 3 [4]): 1100 nM; Ki (Melanocortin receptor 5): 540 nM; Ki (Melanocortin receptor 4 [7]): 2.8 nM; IC50 (HEK293 [8]): 150 nM
520 nM | 8.2% | CC(C)(C)c1ccc(C(=O)NCC2(N3CCN(C(=O)[C@@H](Cc4ccc(Cl)cc4Cl)NC(=O)CCN)CC3)CCCCC2)cc1 | 
8.8 nM | 1.6% | NCCC(=O)N[C@H](Cc1ccc(Cl)cc1Cl)C(=O)N1CCN(C2(CNC(=O)Cc3ccccc3)CCCCC2)CC1 | Inhibition [3]: 47%; Ki (Melanocortin receptor 3 [4]): 710 nM; Ki (Melanocortin receptor 5): 920 nM; IC50 (HEK293 [9]): 260 nM; Ki (Melanocortin receptor 4 [10]): 6.4 nM
190 nM | 7.9% | NCCC(=O)N[C@H](Cc1ccc(Cl)cc1Cl)C(=O)N1CCN(C2(CNC(=O)c3ccc(F)cc3)CCCCC2)CC1 | 
120 nM | 6.7% | NCCC(=O)N[C@H](Cc1ccc(Cl)cc1Cl)C(=O)N1CCN(C2(CNC(=O)c3ccc([N+](=O)[O-])cc3)CCCCC2)CC1 | 
62 nM | 2.7% | CN(C)c1ccc(NC(=O)NCC2(N3CCN(C(=O)[C@@H](Cc4ccc(Cl)cc4Cl)NC(=O)CCN)CC3)CCCCC2)cc1 | 
21 nM | 2.3% | NCCC(=O)N[C@H](Cc1ccc(Cl)cc1Cl)C(=O)N1CCN(C2(CNC(=O)Cc3ccc(F)cc3)CCCCC2)CC1 | 
45 nM | 4.1% | NCCC(=O)N[C@H](Cc1ccc(Cl)cc1Cl)C(=O)N1CCN(C2(CNCc3ccc(C(F)(F)F)cc3)CCCCC2)CC1 | 
290 nM | 0.5% | NCCC(=O)N[C@H](Cc1ccc(Cl)cc1Cl)C(=O)N1CCN(C2(CN)CCCCC2)CC1 | 
61 nM | 6.4% | NCCC(=O)N[C@H](Cc1ccc(Cl)cc1Cl)C(=O)N1CCN(C2(CNCc3ccc(F)cc3)CCCCC2)CC1 | 
240 nM | 12% | NCCC(=O)N[C@H](Cc1ccc(Cl)cc1Cl)C(=O)N1CCN(C2(CNC(=O)c3ccc(Br)cc3)CCCCC2)CC1 | 
23 nM | 1.4% | NCCC(=O)N[C@H](Cc1ccc(Cl)cc1Cl)C(=O)N1CCN(C2(CNC(=O)Cc3ccc(Cl)cc3)CCCCC2)CC1 | 
8.4 nM | 3.4% | NCCC(=O)N[C@H](Cc1ccc(Cl)cc1Cl)C(=O)N1CCN(C2(CNC(=O)Cc3cccs3)CCCCC2)CC1 | Ki [3]: 4600 nM; Ki (Melanocortin receptor 3 [4]): 1100 nM; Ki (Melanocortin receptor 5): 480 nM
